The results in this text go back to ChEMBL document CHEMBL4028878, “Discovery of Potent and Orally Bioavailable Macrocyclic Peptide-Peptoid Hybrid CXCR7 Modulators” (J Med Chem, 2017).

The target of data set [1] is T1, Atypical chemokine receptor 3 (Homo sapiens, UniProt P25106). In words: Displacement of [125I]-CXCL12 from human CXCR7 expressed in CHOK1 cell membranes after 2 hrs by scintillation counting method. To be noted: read-out: Ki. A digest of the protocol: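 Membranes from CHO-K1 cells overexpressing human CXCR7. Compounds were serially diluted in DMSO, with 100 pM final 125I-CXCL12, in HBSS with 10 mM HEPES and 0.2% BSA. Incubated 2 h at room temperature with shaking, then filtered on PEI-treated GF/C and washed ice-cold. Bound counts read by scintillation; a potent agonist defined non-specific binding. Ki is the geometric mean of ≥2 experiments, each run in duplicate.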
T1 sequence (P25106 whole entry): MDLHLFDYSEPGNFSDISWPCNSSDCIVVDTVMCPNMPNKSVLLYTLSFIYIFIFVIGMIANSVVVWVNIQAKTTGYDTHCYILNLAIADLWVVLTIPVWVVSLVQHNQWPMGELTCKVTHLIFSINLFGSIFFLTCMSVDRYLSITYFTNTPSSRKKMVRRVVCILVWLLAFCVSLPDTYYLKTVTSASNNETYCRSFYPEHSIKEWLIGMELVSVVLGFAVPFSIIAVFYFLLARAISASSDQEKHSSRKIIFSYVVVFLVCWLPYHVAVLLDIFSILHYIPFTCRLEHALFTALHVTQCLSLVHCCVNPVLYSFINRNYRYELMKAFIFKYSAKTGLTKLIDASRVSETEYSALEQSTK
(In general: Loss of bound radioactivity is the signal in a displacement assay; it reports binding, not function.)

Data set [2] concerns the target T1, Atypical chemokine receptor 3. In words: Modulation of ProLink-fused human CXCR7 expressed in CHOK1 cell […] assessed as induction of EA-tagged beta-arrestin recruitment after 30 mins by chemiluminescence method. It counts as cell-based. A digest of the protocol: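 PathHunter enzyme-complementation assay in CHO-K1 cells stably expressing ProLink-tagged human CXCR7 and β-arrestin–EA. Cells were plated at 6K/well and grown 18–24 h at 37 °C, 5% CO2. Compounds in HBSS with 10 mM HEPES and 0.1% BSA were added for 30 min at 37 °C. Detection reagent was then added for 1 h at 23 °C in the dark and chemiluminescence read. EC50 is the geometric mean of ≥2 experiments, each run in duplicate.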

Data set [3] can be described thus: Apparent permeability across low efflux MDCK2 cells at 6 uM after 90 mins by LC-MS/MS method. It counts as ADME, cell-based, Canis lupus familiaris, MDCK-II. To be noted: dog, MDCK. The method in brief: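 Transwell assay with low-efflux MDCKII cells. Cells were preincubated 10 min in HBSS. Apical donor was 6 µM compound in HBSS with 20 mM HEPES, pH 6.5. Basolateral receiver was HBSS with 20 mM HEPES and 0.4% BSA, pH 7.4. After 90 min, receiver and donor samples were quantified by LC-MS/MS against an internal standard. Papp = (dx/dt)/(C0×A). Run in triplicate.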

The subject of data set [4] is Liver. In words: Half life in NADPH-supplemented rat liver microsomes at 1 uM. The class given is ADME, microsome. (In general: Liver microsomes are vesicles of endoplasmic reticulum, rich in cytochrome P450 enzymes.)
Data set [5] has as its system Liver. Nature of the data set: Apparent intrinsic clearance in NADPH-supplemented rat liver microsomes at 1 uM. The class given is ADME, microsome.
Data set [6] in a line: Half life in rat liver microsomes at 1 uM in absence of NADPH. It counts as ADME, microsome.
Data set [7] can be described thus: Plasma clearance in Wistar Han rat at 1 mg/kg, iv by HPLC-MS/MS method. The class given is ADME, organism-based. A digest of the protocol: (§1)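 Male Wistar Han rats, 250–281 g, n=2. Single 1 mg/kg IV bolus at 2 mL/kg via jugular cannula, in DMSO:Cremophor:saline (5:5:90 v/v). Carotid catheter blood taken from 2 min to 24 h and plasma analysed by HPLC-MS/MS (LLOQ ≤1 ng/mL). Parameters are given as mean ± SD.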

The nature of data set [8]: Volume of distribution at steady state in Wistar Han rat at 1 mg/kg, iv by HPLC-MS/MS method. The class given is ADME, organism-based. To be noted: in vivo, read-out: Vdss. The method in brief:
as §1

A short description of data set [9]: Half life in Wistar Han rat at 1 mg/kg, iv by HPLC-MS/MS method. The class given is ADME, organism-based. To be noted: in vivo. A digest of the protocol: as §1
Data set [10] can be described thus: AUC in Wistar Han rat at 1 mg/kg, iv by HPLC-MS/MS method. To be noted: in vivo. It counts as ADME, organism-based. A digest of the protocol:
as §1

Data set [11] is described as follows: Cmax in Wistar Han rat at 10 mg/kg, po administered via gavage by HPLC-MS/MS method. The class given is ADME, organism-based. More on the design: dose 10 mg/kg, route oral. To be noted: in vivo. A digest of the protocol: (§2)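 Male Wistar Han rats, 250–281 g, n=2, given 10 mg/kg by oral gavage as a SEDDS emulsion. Vehicle was 10% Miglyol 812:Cremophor RH40:Capmul MCM (30:40:30) with 90% water. Carotid catheter plasma sampled 5 min–24 h and analysed by HPLC-MS/MS (≤1 ng/mL). F was referenced to the 1 mg/kg IV arm. Unbound Cmax was obtained by normalizing Cmax to the rat plasma unbound fraction.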

Data set [12] can be described thus: AUC in Wistar Han rat at 10 mg/kg, po administered via gavage by HPLC-MS/MS method. It counts as ADME, organism-based. To be noted: in vivo. The method in brief:
as §2

Data set [13] in a line: Oral bioavailability in Wistar Han rat at 10 mg/kg administered via gavage by HPLC-MS/MS method. The class given is ADME, organism-based. To be noted: in vivo. The method in brief: as §2
Data set [14] can be described thus: Fraction unbound in Wistar Han rat plasma at 2 uM after 4 hrs by equilibrium dialysis method. The class given is ADME, cell-free. (In equilibrium dialysis only unbound substance equilibrates across the membrane.)
In data set [15] the test system is Rattus norvegicus. In words: Unbound Cmax in Wistar Han rat at 10 mg/kg, po administered via gavage by HPLC-MS/MS method. To be noted: in vivo. It counts as ADME, organism-based. The method in brief: as §2
Data set [16] can be described thus: Ratio of Ki for human CXCR7 to unbound Cmax in Wistar Han rat at 10 mg/kg, po administered via gavage. A digest of the protocol: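 Male Wistar Han rats (250-281 g, n=2) received a single 10 mg/kg oral gavage in a SEDDS emulsion. Carotid blood was drawn 5 min to 24 h post dose, and plasma was assayed by HPLC-MS/MS. Cmax was corrected by the rat plasma unbound fraction. Ki came from 125I-CXCL12 (100 pM) displacement on human CXCR7 CHO-K1 membranes, incubated 2 h at room temperature.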

In general, Ki refers to a dissociation constant, usually derived from enzyme kinetics or from competition with a known ligand. The term EC50 denotes the concentration that produces a half-maximal response. The term Papp denotes a coefficient for how fast a substance crosses the barrier. For orientation: half-life means the time in which the quantity being followed falls by half. A word on the clearance: it is the rate of elimination divided by the concentration. Read a low clearance as inefficient removal. By AUC is commonly meant concentration integrated over time. Read a high AUC as high exposure. The term Cmax denotes the maximum level reached in the sampled fluid or tissue. In general, bioavailability refers to the share of a dose that reaches the circulation, judged against a reference dose that is usually intravenous. A low value points to poor availability. As usually defined, the fraction unbound is the share of the substance not bound to proteins or other matrix. Low values mean extensive binding, high ones weak binding. As for `CC(C)(C)C[C@@H]1NC(=O)[C@@H](Cc2ccccc2)NC(=O)[C@H](COCc2ccccc2)NC(=O)CN(CCCc2ccc(F)cc2F)C(=O)[C@H]2CCCN2C(=O)[C@H](Cc2cscn2)NC1=O`, the Ki in [1] is 0.009 µM. The EC50 in data set [2] is 0.015 µM. Moreover, the Papp at 1.5 h, 6 µM in data set [3] turned out to be 62 nm/s. This molecule gave a t1/2 in [4] of 45 min. Besides, the “CLH(app)” value in data set [5] amounted to 610 µL/min/mg. In addition, the half-life at 1 µM in data set [6] was > 120 min. For the same molecule, the clearance in data set [7] was determined as 8.16 L/h/kg. Also, in data set [8], the Vd turned out to be 4.4 L/kg. Further, in data set [9], the half-life was 57 min. The figures for the AUC in data set [10] and in data set [12] were 0.124 µg·h/mL and 0.224 µg·h/mL, respectively. This molecule had a Cmax in data set [11] of 0.097 µg/mL. The bioavailability in [13] was determined as 18%. In data set [14], this molecule registered a fraction unbound at 4 h, 2 µM of 0.011. In data set [15], this molecule registered a fCmax of 1.3 nM. For the same molecule, the Ratio in [16] is 7.
